In experiment [1] the test system is Mycobacteroides abscessus. Nature of the experiment: Antimycobacterial activity against Mycobacterium abscessus ATCC 19977 assessed as bacterial growth inhibition incubated for 72 hrs by resazurin dye based broth microdilution method. The format is functional, organism-based. An outline of the steps:
(§1)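 Broth microdilution in Middlebrook 7H9 with 10% ADC-Tween-80 (0.2% glycerol, 0.05% Tween-80), inoculum ~10⁶ cfu/mL. Compounds came from 10 mg/mL DMSO stocks and were tested as two-fold serial dilutions at 37 °C, 7 days for M. tuberculosis H37Rv and 72 h for NTM. Growth was read visually with PrestoBlue resazurin dye; MIC was the lowest concentration preventing growth. Triplicate determinations, each in duplicate.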
On the technique in general: The colour change of resazurin is a common sign of viable cells or microbes.

Experiment [2] concerns Mycolicibacterium fortuitum. Nature of the experiment: Antimycobacterial activity against Mycobacterium fortuitum ATCC 6841 assessed as bacterial growth inhibition incubated for 72 hrs by resazurin dye based broth microdilution method. The class given is functional, organism-based. The procedure, abridged: as §1
Another experiment deals with Staphylococcus aureus. As to the kind of experiment: Antibacterial activity against Staphylococcus aureus ATCC 29213 assessed as bacterial growth inhibition incubated for 16 to 18 hrs by CLSI based antibiotic susceptibility testing method. The class given is functional. Particulars: time 16-18 hrs. An outline of the steps:
(§2)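 Broth microdilution in cation-adjusted Mueller-Hinton broth. Compounds were tested at […], with levofloxacin as reference and medium-only controls. Plates were incubated at 37 °C for 16-18 h. MIC was the lowest concentration with no visible growth; three independent determinations, each in duplicate.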

The next experiment deals with Mycobacteroides chelonae. As to the kind of experiment: Antimycobacterial activity against Mycobacteroides chelonae ATCC 35752 assessed as bacterial growth inhibition incubated for 72 hrs by resazurin dye based broth microdilution method. The class given is functional, organism-based. An outline of the steps:
as §1

The next experiment has as its system Klebsiella pneumoniae. Nature of the experiment: Antibacterial activity against Klebsiella pneumoniae BAA 1705 assessed as bacterial growth inhibition incubated for 16 to 18 hrs by CLSI based antibiotic susceptibility testing method. Conditions: time 16-18 hrs. The class given is functional, organism-based. An outline of the steps:
as §2

The next experiment has as its system Pseudomonas aeruginosa. As to the kind of experiment: Antibacterial activity against Pseudomonas aeruginosa ATCC 27853 assessed as bacterial growth inhibition incubated for 16 to 18 hrs by CLSI based antibiotic susceptibility testing method. The class given is functional, organism-based. Particulars: time 16-18 hrs. An outline of the steps: as §2
Another experiment deals with Acinetobacter baumannii. As to the kind of experiment: Antibacterial activity against Acinetobacter baumannii BAA 1605 assessed as bacterial growth inhibition incubated for 16 to 18 hrs by CLSI based antibiotic susceptibility testing method. The format is functional, organism-based. Conditions: time 16-18 hrs. An outline of the steps: as §2
The test system of another experiment is Escherichia coli. Nature of the experiment: Antibacterial activity against Escherichia coli ATCC 25922 assessed as bacterial growth inhibition incubated for 16 to 18 hrs by CLSI based antibiotic susceptibility testing method. The format is functional, organism-based. Particulars: time 16-18 hrs. The procedure, abridged:
as §2

Experiment [3] has as its system Mycobacterium tuberculosis. As to the kind of experiment: Antimycobacterial activity against Mycobacterium tuberculosis H37Rv ATCC 27294 assessed as bacterial growth inhibition incubated for 7 days by resazurin dye based broth microdilution method. The class given is functional. Conditions: H37Rv ATCC 27294, 168 h, time 7 day. The procedure, abridged: as §1

Molecules are shown by their SMILES. In brackets after ≈: the same amount, converted by molar mass. Activity calls are given as the source filed them. No cut-off for these calls is given here. A value given as a limit tells only on which side of the number the result lay.

The term MIC denotes the lowest concentration found to suppress growth. With `O=C(CN1C(=O)c2cccc3cccc(c23)C1=O)N1CCN(C(=S)Nc2ccc(Cl)cc2)CC1`, the “growth inhibition (GI)” value (in experiment [1]; in experiment [2]; in the experiment on Mycobacteroides chelonae; with Klebsiella pneumoniae; in the experiment with Pseudomonas aeruginosa; in the experiment with Acinetobacter baumannii) was “inactive” throughout. Besides, the “growth inhibition (GI)” value with Escherichia coli is “inactive”. Further, the values for the MIC (in the experiment with Staphylococcus aureus; in [3]) were over 64 µg/mL and 8 µg/mL (≈ 16.2 µM), respectively.

On to `O=C(CCN1C(=O)c2cccc3cccc(c23)C1=O)N1CCN(C(=S)Nc2ccc(Cl)cc2)CC1`, for which the “growth inhibition (GI)” value (in [1]; in experiment [2]; with Mycobacteroides chelonae; with Klebsiella pneumoniae; in the experiment with Pseudomonas aeruginosa; in the experiment on Acinetobacter baumannii) was “inactive” in each case. For the same compound, the “growth inhibition (GI)” value in the experiment on Escherichia coli was “inactive”. Also, the minimum inhibitory concentration (MIC) with Staphylococcus aureus is over 64 µg/mL; in experiment [3] it was 64 µg/mL (≈ 126 µM).

Regarding `O=C(CCN1C(=O)c2cccc3cccc(c23)C1=O)N1CCN(C(=S)Nc2ccccc2Cl)CC1`, the “growth inhibition (GI)” value (in experiment [1]; in [2]; in the experiment on Mycobacteroides chelonae; with Klebsiella pneumoniae; in the experiment with Pseudomonas aeruginosa; with Acinetobacter baumannii) was “inactive” in each case. Moreover, the “growth inhibition (GI)” value in the experiment on Escherichia coli is “inactive”. In addition, the MIC (in the experiment with Staphylococcus aureus; in experiment [3]) was over 64 µg/mL throughout.

As to `O=C(CN1C(=O)c2cccc3cccc(c23)C1=O)N1CCN(C(=S)Nc2ccccc2)CC1`, the “growth inhibition (GI)” value (in experiment [1]; in experiment [2]; in the experiment on Mycobacteroides chelonae; with Klebsiella pneumoniae; in the experiment on Pseudomonas aeruginosa; with Acinetobacter baumannii) was “inactive” throughout. Further, the “growth inhibition (GI)” value in the experiment with Escherichia coli is “inactive”. In addition, the MIC in the experiment with Staphylococcus aureus was over 64 µg/mL; in experiment [3], 16 µg/mL (≈ 34.9 µM).

On to `CCN=C(S)N1CCN(CCN2C(=O)c3cccc4cccc(c34)C2=O)CC1`, for which the “growth inhibition (GI)” value (in experiment [1]; in [2]; in the experiment on Mycobacteroides chelonae; in the experiment with Klebsiella pneumoniae; in the experiment on Pseudomonas aeruginosa; in the experiment on Acinetobacter baumannii) was “inactive” throughout. Moreover, the “growth inhibition (GI)” value with Escherichia coli is “inactive”. Further, the results for the MIC (with Staphylococcus aureus; in experiment [3]) were over 64 µg/mL and 64 µg/mL (≈ 161 µM), respectively.

Regarding `COc1ccc(NC(=S)N2CCN(CCN3C(=O)c4cccc5cccc(c45)C3=O)CC2)cc1`, the “growth inhibition (GI)” value (in experiment [1]; in experiment [2]; with Mycobacteroides chelonae; in the experiment on Klebsiella pneumoniae; in the experiment on Pseudomonas aeruginosa; in the experiment on Acinetobacter baumannii) was “inactive” each time. For the same compound, the “growth inhibition (GI)” value in the experiment on Escherichia coli is “inactive”. The MIC (with Staphylococcus aureus; in [3]) was over 64 µg/mL throughout.

With `O=C(CN1C(=O)c2cccc3cccc(c23)C1=O)NC1CCN(C(=S)NC2CCCC2)CC1`, the “growth inhibition (GI)” value (in experiment [1]; in experiment [2]; in the experiment with Mycobacteroides chelonae; in the experiment with Klebsiella pneumoniae; in the experiment with Pseudomonas aeruginosa; in the experiment with Acinetobacter baumannii) was “inactive” throughout. The “growth inhibition (GI)” value in the experiment with Escherichia coli was “inactive”. The minimal inhibitory concentration (MIC) (in the experiment on Staphylococcus aureus; in experiment [3]) was over 64 µg/mL in each case.

In the case of `Cc1ccc(NC(=S)N2CCN(C(=O)CN3C(=O)c4cccc5cccc(c45)C3=O)CC2)cc1`, the “growth inhibition (GI)” value (in [1]; in [2]; with Mycobacteroides chelonae; with Klebsiella pneumoniae; in the experiment with Pseudomonas aeruginosa; in the experiment with Acinetobacter baumannii) was “inactive” each time. Further, the “growth inhibition (GI)” value with Escherichia coli was “inactive”. The MIC in the experiment with Staphylococcus aureus was over 64 µg/mL; in experiment [3], 64 µg/mL (≈ 135 µM).

With `Cc1ccc(NC(=S)N2CCN(C(=O)CCN3C(=O)c4cccc5cccc(c45)C3=O)CC2)cc1`, the “growth inhibition (GI)” value (in experiment [1]; in experiment [2]; with Mycobacteroides chelonae; in the experiment on Klebsiella pneumoniae; with Pseudomonas aeruginosa; in the experiment on Acinetobacter baumannii) was “inactive” throughout. In the experiment with Escherichia coli, the “growth inhibition (GI)” value is “inactive”. Further, the MIC (with Staphylococcus aureus; in experiment [3]) was over 64 µg/mL in each case.

With `O=C1c2cccc3cccc(c23)C(=O)N1CCN1CCN(C(=S)Nc2cccnc2)CC1`, the “growth inhibition (GI)” value (in experiment [1]; in experiment [2]; with Mycobacteroides chelonae; in the experiment with Klebsiella pneumoniae; with Pseudomonas aeruginosa; in the experiment on Acinetobacter baumannii) was “inactive” throughout. For the same compound, the “growth inhibition (GI)” value with Escherichia coli was “inactive”. Besides, the minimal inhibitory concentration (MIC) (with Staphylococcus aureus; in [3]) was over 64 µg/mL throughout.

For the compound `O=C(Nc1ccccc1)N1CCN(CCN2C(=O)c3cccc4cccc(c34)C2=O)CC1`, the “growth inhibition (GI)” value (in experiment [1]; in [2]; with Mycobacteroides chelonae; in the experiment with Klebsiella pneumoniae; with Pseudomonas aeruginosa; with Acinetobacter baumannii) was “inactive” in each case. Moreover, the “growth inhibition (GI)” value in the experiment with Escherichia coli was “inactive”. In addition, the MIC is 8 µg/mL (≈ 18.7 µM) with Staphylococcus aureus and 32 µg/mL (≈ 74.7 µM) in [3].

Regarding `CC[C@@H](CO)NCCN[C@@H](CC)CO` [ETHAMBUTOL], the “growth inhibition (GI)” value (in experiment [1]; in experiment [2]; in the experiment on Mycobacteroides chelonae) was “inactive” throughout. Also, the MIC in experiment [3] was 2 µg/mL (≈ 9.79 µM).

On to `O=C1c2cccc3cccc(c23)C(=O)N1CCN1CCN(C(=S)Nc2ccc(Cl)c(Cl)c2)CC1`, for which the “growth inhibition (GI)” value (in experiment [1]; in experiment [2]; in the experiment on Mycobacteroides chelonae; in the experiment with Klebsiella pneumoniae; in the experiment with Pseudomonas aeruginosa; in the experiment with Acinetobacter baumannii) was “inactive” each time. Further, the “growth inhibition (GI)” value in the experiment with Escherichia coli is “inactive”. Also, the MIC (with Staphylococcus aureus; in experiment [3]) was over 64 µg/mL throughout.

With `O=C1c2cccc3cccc(c23)C(=O)N1CCN1CCN(C(=S)Nc2ccccc2Cl)CC1`, the “growth inhibition (GI)” value (in [1]; in experiment [2]; in the experiment on Mycobacteroides chelonae; in the experiment with Klebsiella pneumoniae; with Pseudomonas aeruginosa; in the experiment with Acinetobacter baumannii) was “inactive” throughout. Besides, the “growth inhibition (GI)” value in the experiment on Escherichia coli is “inactive”. Further, the MIC (with Staphylococcus aureus; in [3]) was over 64 µg/mL each time.

As for `NNC(=O)c1ccncc1` [ISONIAZID], the “growth inhibition (GI)” value (in [1]; in [2]; in the experiment on Mycobacteroides chelonae) was “inactive” in each case. The MIC in [3] was 0.03 µg/mL (≈ 0.219 µM).

On to `CO[C@H]1/C=C/O[C@@]2(C)Oc3c(C)c(O)c4c(O)c(c(/C=N/N5CCN(C)CC5)c(O)c4c3C2=O)NC(=O)/C(C)=C\C=C\[C@H](C)[C@H](O)[C@@H](C)[C@@H](O)[C@@H](C)[C@H](OC(C)=O)[C@@H]1C` [RIFAMPIN], for which the “growth inhibition (GI)” value (in experiment [1]; in experiment [2]; with Mycobacteroides chelonae) was “inactive” throughout. The minimal inhibitory concentration (MIC) in experiment [3] was 0.03 µg/mL (≈ 0.0365 µM).

On to `NCC[C@H](O)C(=O)N[C@@H]1C[C@H](N)[C@@H](O[C@H]2O[C@H](CN)[C@@H](O)[C@H](O)[C@H]2O)[C@H](O)[C@H]1O[C@H]1O[C@H](CO)[C@@H](O)[C@H](N)[C@H]1O` [AMIKACIN], for which the “growth inhibition (GI)” value (in experiment [1]; in experiment [2]; in the experiment on Mycobacteroides chelonae) was “inactive” throughout. Besides, the MIC in [3] worked out at 0.5 µg/mL (≈ 0.854 µM).

With `CN[C@@H]1[C@H](O[C@H]2[C@H](O[C@H]3[C@H](O)[C@@H](O)[C@H](N=C(N)N)[C@@H](O)[C@@H]3N=C(N)N)O[C@@H](C)[C@]2(O)C=O)O[C@@H](CO)[C@H](O)[C@H]1O` [STREPTOMYCIN], the “growth inhibition (GI)” value (in experiment [1]; in [2]; in the experiment on Mycobacteroides chelonae) was “inactive” in each case. Further, in experiment [3], the MIC amounted to 1 µg/mL (≈ 1.72 µM).

The values above are taken from ChEMBL document CHEMBL5385966, “Synthesis and biological evaluation of new naphthalimide-thiourea derivatives as potent antimicrobial agents active against multidrug-resistant Staphylococcus aureus and Mycobacterium tuberculosis” (RSC Med Chem, 2024).
